Assay results of several laboratories.
Lines come from different studies, so protocols differ.
Target: Serine/threonine-protein kinase MARK2 (MARK2, Homo sapiens, UniProt Q7KZI7)

| SMILES | observed | method | tested at | remaining binding [%] |
| --- | --- | --- | --- | --- |
| COc1cnc(Nc2cccc(S(N)(=O)=O)c2)nc1N1CCN(c2ccccc2)CC1 | binding | competition with immobilised ligand | 1 µM | 88 |
| O=C(c1ccc(Nc2ncc(Cl)c(-c3ccc(Cl)s3)n2)cc1)N1CCC(N2CCCC2)CC1 | binding | competition with immobilised ligand | 1 µM | 69 |
| Nc1ncc2c(n1)-c1c([nH]c3ccc(C#CC4CC4)cc13)CCCC2 | binding | competition with immobilised ligand | 1 µM | 94 |
| CN(C)c1nccc(-c2cnn3ncccc23)n1 | binding |  | 1 µM | 96 |
| O=C(Nc1c[nH]nc1C(=O)NC1CCNCC1)c1cc(F)cc(F)c1 | binding | competition with immobilised ligand | 1 µM | 100 |
| CO[C@@H](C)c1c(Nc2ccc([C@@H](N(C)C(=O)C3CCS(=O)(=O)CC3)C(F)(F)F)cc2)cnc2cc(Cl)nn12 | cell-free assay | competition with immobilised ligand | 1 µM | 100 |
| CN(CCCC(F)(F)F)c1nccc(-c2cnn3ncccc23)n1 | binding |  | 1 µM | 100 |
| O=C(Nc1cccnn1)N1CCC(=Cc2cccc(Oc3ccc(C(F)(F)F)cn3)c2)CC1 | cell-free assay | competition with immobilised ligand | 1 µM | 100 |
| CC1CCCN1c1nccc(-c2cnn3ncccc23)n1 (stereo not shown) | binding |  | 1 µM | 70 |
| O=C(c1ccc(Nc2nccc(-c3cc4ccccc4s3)n2)cc1)N1CCC(N2CCCC2)CC1 | binding | competition with immobilised ligand | 1 µM | 91 |
| CS(=O)(=O)NCC[C@H](NC(=O)c1cncc2c1cnn2-c1ccc(F)cc1)c1ccnc(S(C)(=O)=O)c1 | cell-free assay | competition with immobilised ligand | 1 µM | 75 |
| CNC(=O)[C@@H]1CC[C@@H](n2c(-c3ccc4cnccc4c3)nc3ccc(C(=O)NCc4cccc(C(N)=O)c4)cc32)C1 | binding | competition with immobilised ligand | 1 µM | 100 |
| O=C(c1ccc(Nc2ncc(Cl)c(-c3cc4ccccc4s3)n2)cc1)N1CCC(N2CCCC2)CC1 | binding | competition with immobilised ligand | 1 µM | 80 |
| CN(c1nccc(-c2cnn3ncccc23)n1)C1CC1 | binding |  | 1 µM | 100 |
| O=C(NCCCC1CCCCC1)c1ccc(CNC(=O)c2cnn(-c3ccccc3)c2C(F)(F)F)cc1 | cell-free assay | competition with immobilised ligand | 0.1 µM | 100 |
| N[C@H]1CCN(c2nccc(-c3cnn4ncccc34)n2)C1 | binding |  | 1 µM | 100 |
| CCc1ccccc1C(=O)Nc1n[nH]c2c(C)c(F)c(C3C(C#N)=C(C)N(C)C(C)=C3C#N)cc12 | cell-free assay | competition with immobilised ligand | 1 µM | 40 |
| c1cncc(-c2cccc(Nc3nccc(NC4CCCCC4)n3)c2)c1 | binding | competition with immobilised ligand | 10 µM | 81 |
| C[C@H](c1ccnc(Nc2nc3ccc(-c4cc(N(C)C)ncn4)cc3[nH]2)c1)N1CCN(C(=O)CC(F)(F)F)CC1 | cell-free assay | competition with immobilised ligand | 0.1 µM | 100 |
| COc1ccnn2ncc(-c3ccnc(N(C)C)n3)c12 | binding |  | 1 µM | 92 |
| O=S(=O)(NC1CCC(c2cc(F)ccc2F)(S(=O)(=O)c2ccc(Cl)cc2)CC1)C(F)(F)F (stereo not shown) | cell-free assay | competition with immobilised ligand | 1 µM | 100 |
| C[C@@H](c1ccc(-n2cnc3c(N)ncnc32)cc1)N1CCc2nn(C)c(Cc3ccccc3)c2C1=O | binding | competition with immobilised ligand | 0.1 µM | 91 |
